Results taken from ChEMBL document CHEMBL4765248, “Design, synthesis, biological evaluation and molecular docking study of novel thieno[3,2-d]pyrimidine derivatives as potent FAK inhibitors” (Eur J Med Chem, 2020).

Tests used:
A549 [1] = assay: Antiproliferative activity against human A549 cells assessed as inhibition of cell growth measured after 72 hrs by MTT assay; format: functional, cell-based; conditions: A549, 72 h
How it was run: (§1)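 Cells were seeded at 4000–5000/well and held 24 h at 37 °C in 5% CO2. Compounds were added at the indicated final concentrations and incubated 72 h. MTT was added (5 mg/mL in PBS, stated as final) for 4 h at 37 °C. Formazan was dissolved in DMSO and absorbance read at 490 nm. The 50% growth-inhibitory concentration is the mean of three independent experiments ± SE.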

MDA-MB-231 [2] = assay: Antiproliferative activity against human MDA-MB-231 cells assessed as inhibition of cell growth measured after 72 hrs by MTT assay; format: functional, cell-based; conditions: MDA-MB-231, 72 h; how it was run: as §1
[3] = target: Serine/threonine-protein kinase B-raf (Homo sapiens) (UniProt P15056); assay: Inhibition of GST-tagged human full length BRAF expressed in baculovirus expression system at 1 uM by Selectscreen kinase assay
How it was run: (§2)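 Single-point screen at 1 μM final against a panel of 25 kinases using a commercial profiling service; mean of three independent experiments each run in triplicate.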

[4] = target: Fibroblast growth factor receptor 4 (Homo sapiens) (UniProt P22455); assay: Inhibition of His-tagged human FGFR4 cytoplasmic domain expressed in baculovirus expression system at 1 uM by Selectscreen kinase assay; how it was run: as §2
[5] = test system: Hepatocyte growth factor receptor (Homo sapiens), P08581 [Y1235D]; assay: Inhibition of GST-tagged partial length human MET (956-1390 residues) Y1235D mutant expressed in insect expression system at 1 uM by Selectscreen kinase assay; how it was run: as §2
[6] = target: Serine/threonine-protein kinase mTOR (Homo sapiens) (UniProt P42345); assay: Inhibition of GST-tagged partial length human mTOR catalytic domain (1360-2549 residues) expressed in baculovirus expression system at 1 uM by Selectscreen kinase assay; how it was run: as §2
[7] = target: Serine/threonine-protein kinase PAK 1 (Homo sapiens) (UniProt Q13153); assay: Inhibition of GST-tagged full length human PAK1 expressed in baculovirus expression system at 1 uM by Selectscreen kinase assay; how it was run: as §2
[8] = target: Serine/threonine-protein kinase pim-1 (Homo sapiens) (UniProt P11309); assay: Inhibition of His-tagged full length recombinant human PIM1 expressed in baculovirus expression system at 1 uM by Selectscreen kinase assay; how it was run: as §2
[9] = target: Protein kinase C theta type (Homo sapiens) (UniProt Q04759); assay: Inhibition of His-tagged full length human PKC theta expressed in baculovirus expression system at 1 uM by Selectscreen kinase assay; how it was run: as §2
MDA-MB-231 [10] = assay: Induction of apoptosis in human MDA-MB-231 cells assessed as viable cells at 0.1 uM incubated for 48 hrs by Annexin V-FITC/PI staining based flow cytometric analysis (reference value: 95.84%); format: functional; conditions: read-out: Activity
MDA-MB-231 [11] = assay: Induction of apoptosis in human MDA-MB-231 cells assessed as late apoptotic cells at 0.1 uM incubated for 48 hrs by Annexin V-FITC/PI staining based flow cytometric analysis (reference value: 1.49%); format: functional
MDA-MB-231 [12] = assay: Induction of apoptosis in human MDA-MB-231 cells assessed as viable cells at 0.2 uM incubated for 48 hrs by Annexin V-FITC/PI staining based flow cytometric analysis (reference value: 95.84%); format: functional; conditions: read-out: Activity
MDA-MB-231 [13] = assay: Induction of apoptosis in human MDA-MB-231 cells assessed as late apoptotic cells at 0.4 uM incubated for 48 hrs by Annexin V-FITC/PI staining based flow cytometric analysis (reference value: 1.49%); format: functional
MDA-MB-231 [14] = assay: Induction of cell cycle arrest in human MDA-MB-231 cells assessed as accumulation of cells at S phase at 0.1 uM measured after 48 hrs by PI staining based flow cytometry method (reference value: 39.17%); format: functional
MDA-MB-231 [15] = assay: Induction of cell cycle arrest in human MDA-MB-231 cells assessed as accumulation of cells at G0/G1 phase at 0.2 uM measured after 48 hrs by PI staining based flow cytometry method (reference value: 43.43%); format: functional
MDA-MB-231 [16] = assay: Induction of cell cycle arrest in human MDA-MB-231 cells assessed as accumulation of cells at S phase at 0.2 uM measured after 48 hrs by PI staining based flow cytometry method (reference value: 39.17%); format: functional
MDA-MB-231 [17] = assay: Induction of cell cycle arrest in human MDA-MB-231 cells assessed as accumulation of cells at G0/G1 phase at 0.4 uM measured after 48 hrs by PI staining based flow cytometry method (reference value: 43.43%); format: functional
MDA-MB-231 [18] = assay: Induction of cell cycle arrest in human MDA-MB-231 cells assessed as accumulation of cells at S phase at 0.4 uM measured after 48 hrs by PI staining based flow cytometry method (reference value: 39.17%); format: functional
MDA-MB-231 [19] = assay: Induction of cell cycle arrest in human MDA-MB-231 cells assessed as accumulation of cells at G2/M phase at 0.4 uM measured after 48 hrs by PI staining based flow cytometry method (reference value: 17.40%); format: functional
MDA-MB-231 [20] = assay: Inhibition of cell migration in human MDA-MB-231 cells at 0.15 to 0.6 uM by wound healing assay; format: functional, cell-based; conditions: dose 0.15-0.6 µM, time 24-48 hrs, TDE = time-dependent effect
How it was run: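 MDA-MB-231 cells (2×10^6/well) were grown to confluence and the monolayer was scratched with a pipette tip. Cells were washed with PBS, kept in serum-free medium and treated with DMSO or compound at 0.15, 0.3 or 0.6 μM for 48 h. Wound closure was photographed by inverted microscope at 24 and 48 h.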

[21] = Intrinsic clearance in rat liver at 1 uM measured after 60 mins in presence of NADPH by LC-MS/MS analysis; format: ADME; conditions: 1 h
How it was run: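 Rat liver microsomes (0.5 mg/mL) were incubated at 37 °C with 1 μM compound in 100 mM potassium phosphate, pH 7.4, with 10 mM MgCl2. Reaction was started with prewarmed NADPH cofactor and sampled at 0, 5, 10, 20, 30 and 60 min. Protein was precipitated with cold acetonitrile and supernatants analysed by LC-MS/MS to give half-life, 1 h remaining and intrinsic clearance.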

A549 [22] = assay: Antiproliferative activity against human A549 cells assessed as cell viability at 0.5 uM measured after 24 hrs by MTT assay (reference value: 100%); format: functional; conditions: read-out: Activity
MDA-MB-231 [23] = assay: Antiproliferative activity against human MDA-MB-231 cells assessed as cell viability at 0.1 uM measured after 24 hrs by MTT assay (reference value: 100%); format: functional; conditions: read-out: Activity
MDA-MB-231 [24] = assay: Antiproliferative activity against human MDA-MB-231 cells assessed as cell viability at 0.1 uM measured after 72 hrs by MTT assay (reference value: 100%); format: functional; conditions: read-out: Activity
MDA-MB-231 [25] = assay: Antiproliferative activity against human MDA-MB-231 cells assessed as cell viability at 2.5 uM measured after 48 hrs by MTT assay (reference value: 100%); format: functional; conditions: read-out: Activity
MDA-MB-231 [26] = assay: Antiproliferative activity against human MDA-MB-231 cells assessed as reduction in cell viability measured after 24 to 72 hrs by MTT assay; format: functional, cell-based; conditions: dose 0.1-2.5 µM, time 24-72 hrs
A549 [27] = assay: Antiproliferative activity against human A549 cells assessed as reduction in cell viability at 0.1 to 2.5 uM by MTT assay; format: functional, cell-based; conditions: dose 0.1-2.5 µM, time 24-72 hrs, TDE = time-dependent effect

Protein kinase C theta type (Homo sapiens), sequence (Q04759 whole entry, looked up): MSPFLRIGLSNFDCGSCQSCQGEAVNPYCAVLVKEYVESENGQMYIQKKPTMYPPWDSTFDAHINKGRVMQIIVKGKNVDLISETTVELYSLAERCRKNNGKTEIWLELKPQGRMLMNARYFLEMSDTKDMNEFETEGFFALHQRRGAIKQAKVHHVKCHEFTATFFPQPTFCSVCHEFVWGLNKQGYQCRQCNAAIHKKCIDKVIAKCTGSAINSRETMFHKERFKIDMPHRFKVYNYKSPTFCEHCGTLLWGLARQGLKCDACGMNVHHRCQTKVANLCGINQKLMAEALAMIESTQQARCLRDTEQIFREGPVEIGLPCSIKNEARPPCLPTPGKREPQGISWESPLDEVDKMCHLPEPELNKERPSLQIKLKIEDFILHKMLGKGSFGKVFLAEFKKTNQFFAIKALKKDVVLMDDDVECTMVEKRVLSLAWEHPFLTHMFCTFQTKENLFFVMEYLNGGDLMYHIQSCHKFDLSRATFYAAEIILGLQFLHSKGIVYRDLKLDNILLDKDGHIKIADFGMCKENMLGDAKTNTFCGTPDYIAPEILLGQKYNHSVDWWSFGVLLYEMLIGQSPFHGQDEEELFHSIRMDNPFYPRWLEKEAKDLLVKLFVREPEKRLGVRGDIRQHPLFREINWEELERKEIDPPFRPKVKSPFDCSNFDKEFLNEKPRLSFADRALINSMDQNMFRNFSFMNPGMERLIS
Hepatocyte growth factor receptor (Homo sapiens), P08581 [Y1235D], sequence (P08581 whole entry Y1235D, the tested form may be a part): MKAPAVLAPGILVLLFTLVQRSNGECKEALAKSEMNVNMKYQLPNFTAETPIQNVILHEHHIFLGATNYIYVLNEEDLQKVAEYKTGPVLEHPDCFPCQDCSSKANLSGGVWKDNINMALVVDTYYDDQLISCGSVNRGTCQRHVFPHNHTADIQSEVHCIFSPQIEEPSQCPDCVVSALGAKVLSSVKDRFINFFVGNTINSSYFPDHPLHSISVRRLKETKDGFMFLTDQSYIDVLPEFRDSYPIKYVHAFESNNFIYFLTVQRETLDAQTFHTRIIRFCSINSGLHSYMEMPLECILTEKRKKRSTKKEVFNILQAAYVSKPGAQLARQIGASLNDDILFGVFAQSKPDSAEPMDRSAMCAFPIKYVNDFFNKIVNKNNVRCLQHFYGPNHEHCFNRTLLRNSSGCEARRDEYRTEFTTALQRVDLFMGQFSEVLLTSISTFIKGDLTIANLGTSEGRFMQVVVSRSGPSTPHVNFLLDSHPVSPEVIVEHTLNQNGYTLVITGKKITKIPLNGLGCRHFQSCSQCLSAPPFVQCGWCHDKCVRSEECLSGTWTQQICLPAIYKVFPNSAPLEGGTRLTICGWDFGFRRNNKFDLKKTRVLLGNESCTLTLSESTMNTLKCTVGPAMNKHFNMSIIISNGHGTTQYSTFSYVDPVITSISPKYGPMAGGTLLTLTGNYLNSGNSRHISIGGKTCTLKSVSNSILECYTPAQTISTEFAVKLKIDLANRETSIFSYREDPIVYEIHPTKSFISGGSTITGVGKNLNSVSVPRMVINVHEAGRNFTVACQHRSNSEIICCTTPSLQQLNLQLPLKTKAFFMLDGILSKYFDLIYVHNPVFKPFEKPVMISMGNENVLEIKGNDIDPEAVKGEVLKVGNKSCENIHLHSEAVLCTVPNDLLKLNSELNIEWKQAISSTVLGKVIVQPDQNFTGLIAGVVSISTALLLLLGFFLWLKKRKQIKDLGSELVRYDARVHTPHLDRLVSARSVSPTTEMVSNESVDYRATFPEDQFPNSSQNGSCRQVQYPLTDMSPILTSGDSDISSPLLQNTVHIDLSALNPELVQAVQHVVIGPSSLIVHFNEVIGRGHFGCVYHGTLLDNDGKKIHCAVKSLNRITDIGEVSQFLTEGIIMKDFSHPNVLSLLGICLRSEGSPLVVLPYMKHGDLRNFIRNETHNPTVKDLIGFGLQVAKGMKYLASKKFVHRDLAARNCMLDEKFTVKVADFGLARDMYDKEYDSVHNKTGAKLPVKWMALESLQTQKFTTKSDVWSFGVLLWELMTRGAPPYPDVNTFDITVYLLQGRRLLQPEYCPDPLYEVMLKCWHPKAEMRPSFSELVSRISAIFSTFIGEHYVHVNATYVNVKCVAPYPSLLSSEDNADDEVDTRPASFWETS
Serine/threonine-protein kinase PAK 1 (Homo sapiens), sequence (Q13153 whole entry): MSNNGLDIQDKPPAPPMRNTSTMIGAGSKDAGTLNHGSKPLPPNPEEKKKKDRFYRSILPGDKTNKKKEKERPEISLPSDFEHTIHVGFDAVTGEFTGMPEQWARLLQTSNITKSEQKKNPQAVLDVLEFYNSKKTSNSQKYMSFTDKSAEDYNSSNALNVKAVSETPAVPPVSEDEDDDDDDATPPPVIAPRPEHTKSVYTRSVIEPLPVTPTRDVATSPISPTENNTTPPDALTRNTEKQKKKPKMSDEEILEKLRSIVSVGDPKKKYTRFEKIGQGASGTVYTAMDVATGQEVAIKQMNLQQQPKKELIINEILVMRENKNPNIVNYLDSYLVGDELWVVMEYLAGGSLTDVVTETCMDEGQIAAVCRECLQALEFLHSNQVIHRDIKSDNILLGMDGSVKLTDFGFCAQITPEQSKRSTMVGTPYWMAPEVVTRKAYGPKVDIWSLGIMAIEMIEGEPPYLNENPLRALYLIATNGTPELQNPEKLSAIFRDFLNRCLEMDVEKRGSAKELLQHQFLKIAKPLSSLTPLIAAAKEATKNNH
Serine/threonine-protein kinase pim-1 (Homo sapiens), sequence (P11309 whole entry, looked up): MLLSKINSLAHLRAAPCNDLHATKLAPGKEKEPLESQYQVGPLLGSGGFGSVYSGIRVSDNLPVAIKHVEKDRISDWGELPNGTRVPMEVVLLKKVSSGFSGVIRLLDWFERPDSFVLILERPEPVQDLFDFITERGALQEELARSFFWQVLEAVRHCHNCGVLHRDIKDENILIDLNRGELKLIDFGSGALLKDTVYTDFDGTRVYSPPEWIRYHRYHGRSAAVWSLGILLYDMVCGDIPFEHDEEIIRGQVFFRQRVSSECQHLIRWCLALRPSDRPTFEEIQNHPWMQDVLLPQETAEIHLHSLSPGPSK
Serine/threonine-protein kinase B-raf (Homo sapiens), sequence (P15056 whole entry): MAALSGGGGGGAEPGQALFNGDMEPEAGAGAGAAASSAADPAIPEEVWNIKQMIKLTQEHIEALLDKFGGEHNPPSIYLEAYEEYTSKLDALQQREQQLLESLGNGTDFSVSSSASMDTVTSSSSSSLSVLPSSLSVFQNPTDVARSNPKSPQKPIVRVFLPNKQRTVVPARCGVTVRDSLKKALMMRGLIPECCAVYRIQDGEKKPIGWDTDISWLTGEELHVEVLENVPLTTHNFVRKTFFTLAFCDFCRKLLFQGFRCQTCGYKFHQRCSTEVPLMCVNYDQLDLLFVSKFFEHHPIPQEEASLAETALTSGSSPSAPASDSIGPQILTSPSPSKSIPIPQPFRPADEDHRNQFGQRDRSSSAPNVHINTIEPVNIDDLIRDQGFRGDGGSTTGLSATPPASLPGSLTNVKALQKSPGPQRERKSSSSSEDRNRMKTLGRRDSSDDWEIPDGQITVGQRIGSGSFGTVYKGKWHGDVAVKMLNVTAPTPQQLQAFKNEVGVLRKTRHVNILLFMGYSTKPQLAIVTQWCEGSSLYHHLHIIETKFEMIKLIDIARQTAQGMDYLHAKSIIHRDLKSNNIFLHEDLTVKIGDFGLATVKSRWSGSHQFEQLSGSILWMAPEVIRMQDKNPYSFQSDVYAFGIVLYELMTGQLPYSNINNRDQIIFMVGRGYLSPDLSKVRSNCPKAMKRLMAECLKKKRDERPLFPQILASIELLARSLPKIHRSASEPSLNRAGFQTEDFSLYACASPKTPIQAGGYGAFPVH
Fibroblast growth factor receptor 4 (Homo sapiens), sequence (P22455 22-802 limits assumed): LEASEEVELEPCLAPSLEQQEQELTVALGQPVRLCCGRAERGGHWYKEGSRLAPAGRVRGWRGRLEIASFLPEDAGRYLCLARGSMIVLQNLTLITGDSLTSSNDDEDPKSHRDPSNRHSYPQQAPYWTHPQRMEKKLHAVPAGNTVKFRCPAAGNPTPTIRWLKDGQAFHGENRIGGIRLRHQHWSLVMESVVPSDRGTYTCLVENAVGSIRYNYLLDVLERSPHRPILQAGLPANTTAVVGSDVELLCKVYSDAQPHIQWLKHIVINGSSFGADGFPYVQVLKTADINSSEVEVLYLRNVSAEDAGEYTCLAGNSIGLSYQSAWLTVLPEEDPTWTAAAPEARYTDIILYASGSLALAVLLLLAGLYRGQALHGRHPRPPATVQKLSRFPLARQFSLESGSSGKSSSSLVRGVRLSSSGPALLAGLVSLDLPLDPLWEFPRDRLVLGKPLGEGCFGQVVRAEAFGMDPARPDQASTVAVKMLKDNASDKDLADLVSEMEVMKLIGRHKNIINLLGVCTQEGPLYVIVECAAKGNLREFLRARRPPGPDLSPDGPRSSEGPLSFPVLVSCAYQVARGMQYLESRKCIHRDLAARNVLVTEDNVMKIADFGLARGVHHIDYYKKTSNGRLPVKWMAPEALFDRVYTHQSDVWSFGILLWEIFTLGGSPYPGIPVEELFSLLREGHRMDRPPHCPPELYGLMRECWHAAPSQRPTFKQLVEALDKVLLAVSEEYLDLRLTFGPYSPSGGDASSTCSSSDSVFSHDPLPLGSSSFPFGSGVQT

COc1ccccc1-c1csc2cnc(Nc3ccc(C(=O)NC4CCNCC4)c(F)c3)nc12
IC50 (A549 [1]): 270 nM
IC50 (MDA-MB-231 [2]): 190 nM
inhibition [3]: 51%
inhibition [4]: 66%
inhibition [5]: 72%
inhibition [6]: 2%
inhibition [7]: 67%
inhibition [8]: 3%
inhibition [9]: 48%
viability at 0.1 µM (MDA-MB-231 [10]): 85.5%
Activity (MDA-MB-231 [11]): 4.36%
viability at 0.2 µM (MDA-MB-231 [12]): 75%
Activity (MDA-MB-231 [13]): 26.21%
Activity (MDA-MB-231 [14]): 41.96%
Activity (MDA-MB-231 [15]): 51.4%
Activity (MDA-MB-231 [16]): 39.11%
Activity (MDA-MB-231 [17]): 56.27%
Activity (MDA-MB-231 [18]): 40.18%
Activity (MDA-MB-231 [19]): 3.55%
inhibition (MDA-MB-231 [20]): Tde
CLH [21]: 18.6 µL/min/mg
viability at 0.5 µM (A549 [22]): 79.1%
viability at 0.1 µM (MDA-MB-231 [23]): 97.6%
viability at 0.1 µM (MDA-MB-231 [24]): 69.7%
viability at 2.5 µM (MDA-MB-231 [25]): 11.9%
Activity (MDA-MB-231 [26]): Dose-dependent effect
Activity (A549 [27]): Tde
